Laboratory results as given in ChEMBL document CHEMBL1649165, “Activity profile in vitro of micafungin against Spanish clinical isolates of common and emerging species of yeasts and molds” (2009).
Converted amounts (≈) assume the structure as drawn.

Tests used:
Format in all cases: functional
Candida metapsilosis = test: Antimicrobial activity against Candida metapsilosis by broth microdilution method; details: Lodderomyces metapsilosis
How it was run: (§1)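 Clinical isolates from human patients, tested by broth microdilution using the AFST-EUCAST reference procedure for fermentative yeasts. The MIC was read per that reference method.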

Lichtheimia corymbifera = test: Antimicrobial activity against Mycocladus corymbiferus by broth microdilution method
How it was run: (§2)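 Filamentous fungus clinical isolates tested by the AFST-EUCAST reference broth microdilution method for moulds. For echinocandins, the endpoint was the minimum effective concentration: the lowest drug concentration giving aberrant hyphal growth, read with an inverted microscope.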

Saksenaea vasiformis = test: Antimicrobial activity against Saksenaea vasiformis by broth microdilution method; how it was run: as §2
[1] = Antimicrobial activity against Hormographiella aspergillata by broth microdilution method; details: Coprinopsis cinerea; how it was run: as §2
Aspergillus = test: Antimicrobial activity against Aspergillus spp. by broth microdilution method
How it was run: (§3)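 Clinical mould isolates, tested by broth microdilution using the AFST-EUCAST reference method for filamentous fungi. For echinocandins, the endpoint was the minimum effective concentration: the lowest drug concentration giving aberrant hyphal growth, read with an inverted microscope.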

Cladosporium = test: Antimicrobial activity against Cladosporium spp. by broth microdilution method; how it was run: as §3
Beauveria bassiana = test: Antimicrobial activity against Beauveria bassiana by broth microdilution method; how it was run: as §3
Pichia norvegensis = test: Antimicrobial activity against Candida norvegensis by broth microdilution method; how it was run: as §1
[Candida] zeylanoides = Antimicrobial activity against Candida zeylanoides by broth microdilution method; details: Dujonia zeylanoides; how it was run: as §1
Aspergillus niger = test: Antimicrobial activity against Aspergillus niger by broth microdilution method; how it was run: as §3
Nakaseomyces glabratus = test: Antimicrobial activity against Candida glabrata by broth microdilution method; how it was run: as §1
Aspergillus sydowii = test: Antimicrobial activity against Aspergillus sydowii by broth microdilution method; how it was run: as §3
Geotrichum candidum = test: Antimicrobial activity against Galactomyces geotrichum by broth microdilution method
Candida albicans = test: Antimicrobial activity against Candida albicans by broth microdilution method; how it was run: as §1
Aspergillus sclerotiorum = test: Antimicrobial activity against Aspergillus sclerotiorum by broth microdilution method; how it was run: as §3
[2] = Antimicrobial activity against Rhizopus microsporus by broth microdilution method; how it was run: as §2
Papiliotrema laurentii = test: Antimicrobial activity against Cryptococcus laurentii by broth microdilution method
How it was run: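 Clinical isolates of nonfermentative yeasts, tested by broth microdilution following EUCAST recommendations. The only change from that method was a minor modification to improve growth.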

Wickerhamomyces anomalus = test: Antimicrobial activity against Candida pelliculosa by broth microdilution method; details: Hansenula anomala; how it was run: as §1
Lomentospora prolificans = test: Antimicrobial activity against Scedosporium prolificans by broth microdilution method; how it was run: as §2
Trichosporon asahii = test: Antimicrobial activity against Trichosporon asahii by broth microdilution method
How it was run: (§4)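 Nonfermentative yeast clinical isolates (Rhodotorula, Trichosporon) tested by broth microdilution. The EUCAST yeast recommendations were followed strictly, with one minor modification to improve growth. MIC was read as the endpoint.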

[3] = test system: Cladophialophora bantiana; test: Antimicrobial activity against Cladophialophora bantiana by broth microdilution method; how it was run: as §3
[Candida] inconspicua = Antimicrobial activity against Candida inconspicua by broth microdilution method; details: Pichia inconspicua; how it was run: as §1
Neurospora sitophila = test: Antimicrobial activity against Chrysonilia sitophila by broth microdilution method; how it was run: as §3
Trichosporon dermatis = test: Antimicrobial activity against Trichosporon dermatis by broth microdilution method; details: Cutaneotrichosporon dermatis; how it was run: as §4
Exophiala jeanselmei = test: Antimicrobial activity against Exophiala jeanselmei by broth microdilution method
Paecilomyces variotii = test: Antimicrobial activity against Paecilomyces variotii by broth microdilution method; how it was run: as §2
Saccharomyces cerevisiae = test: Antimicrobial activity against Saccharomyces cerevisiae by broth microdilution method
Alternaria alternata = test: Antimicrobial activity against Alternaria alternata by broth microdilution method; how it was run: as §3
Aspergillus fumigatus = test: Antimicrobial activity against Aspergillus fumigatus by broth microdilution method; how it was run: as §3
Magnusiomyces capitatus = test: Antimicrobial activity against Dipodascus capitatus by broth microdilution method
Trichosporon = test: Antimicrobial activity against Trichosporon spp. by broth microdilution method; how it was run: as §4
Rhizomucor = test: Antimicrobial activity against Rhizomucor spp.by broth microdilution method; how it was run: as §2
Trichosporon ovoides = test: Antimicrobial activity against Trichosporon ovoides by broth microdilution method; how it was run: as §4
Debaryomyces hansenii = test: Antimicrobial activity against Candida famata by broth microdilution method; how it was run: as §1
Candida parapsilosis = test: Antimicrobial activity against Candida parapsilosis by broth microdilution method; details: Lodderomyces parapsilosis; how it was run: as §1
Paecilomyces lilacinus = test: Antimicrobial activity against Paecilomyces lilacinus by broth microdilution method; details: Purpureocillium lilacinum; how it was run: as §2
Trichosporon jirovecii = test: Antimicrobial activity against Trichosporon jirovecii by broth microdilution method; details: Cutaneotrichosporon jirovecii; how it was run: as §4
Aspergillus versicolor = test: Antimicrobial activity against Aspergillus versicolor by broth microdilution method; how it was run: as §3
Yarrowia lipolytica = test: Antimicrobial activity against Yarrowia lipolytica by broth microdilution method
Pichia kudriavzevii = test: Antimicrobial activity against Candida krusei by broth microdilution method; how it was run: as §1
Trichoderma = test: Antimicrobial activity against Trichoderma spp. by broth microdilution method; how it was run: as §2

Work on `C[C@@H]1[C@H](O)[C@@H](C)/C=C/C=C/C=C/C=C/C=C/C=C/C=C/[C@H](O[C@@H]2O[C@H](C)[C@@H](O)[C@H](N)[C@@H]2O)C[C@@H]2O[C@](O)(C[C@@H](O)C[C@@H](O)[C@H](O)CC[C@@H](O)C[C@@H](O)CC(=O)O[C@H]1C)C[C@H](O)[C@H]2C(=O)O` [AMPHOTERICIN B] yielded an MIC50 (Candida metapsilosis) of 0.12 µg/mL (≈ 0.13 µM), an MIC90 (Candida metapsilosis) of 1 µg/mL (≈ 1.08 µM) and an MIC50 (Lichtheimia corymbifera) of 0.12 µg/mL (≈ 0.13 µM). The MIC90 (Lichtheimia corymbifera) was 0.25 µg/mL (≈ 0.271 µM), the MIC50 (Saksenaea vasiformis) was 2 µg/mL (≈ 2.16 µM) and the MIC90 (Saksenaea vasiformis) was greater than 16 µg/mL. The MIC50 [1] was 0.5 µg/mL (≈ 0.541 µM), the MIC90 [1] was greater than 16 µg/mL and the MIC50 (Aspergillus) was 0.5 µg/mL (≈ 0.541 µM). The MIC90 (Aspergillus) was greater than 16 µg/mL, the MIC50 (Cladosporium) was 0.25 µg/mL (≈ 0.271 µM) and the MIC90 (Cladosporium) was 1 µg/mL (≈ 1.08 µM). It also gave an MIC50 (Beauveria bassiana) of 0.5 µg/mL (≈ 0.541 µM), an MIC90 (Beauveria bassiana) greater than 16 µg/mL and an MIC50 (Pichia norvegensis) of 0.12 µg/mL (≈ 0.13 µM). It also gave an MIC90 (Pichia norvegensis) of 1 µg/mL (≈ 1.08 µM), an MIC50 ([Candida] zeylanoides) of 0.12 µg/mL (≈ 0.13 µM) and an MIC90 ([Candida] zeylanoides) of 1 µg/mL (≈ 1.08 µM). For the same molecule, the MIC50 (Aspergillus niger) was 0.25 µg/mL (≈ 0.271 µM), the MIC90 (Aspergillus niger) was 0.25 µg/mL (≈ 0.271 µM) and the MIC50 (Nakaseomyces glabratus) was 0.12 µg/mL (≈ 0.13 µM). The MIC90 (Nakaseomyces glabratus) was 0.25 µg/mL (≈ 0.271 µM), the MIC50 (Aspergillus sydowii) was 1 µg/mL (≈ 1.08 µM) and the MIC90 (Aspergillus sydowii) was 2 µg/mL (≈ 2.16 µM). It also gave an MIC50 (Geotrichum candidum) of 0.25 µg/mL (≈ 0.271 µM), an MIC90 (Geotrichum candidum) of 0.5 µg/mL (≈ 0.541 µM) and an MIC50 (Candida albicans) of 0.06 µg/mL (≈ 0.0649 µM). The MIC90 (Candida albicans) was 0.12 µg/mL (≈ 0.13 µM), the MIC50 (Aspergillus sclerotiorum) was 0.5 µg/mL (≈ 0.541 µM) and the MIC90 (Aspergillus sclerotiorum) was greater than 16 µg/mL. For the same molecule, the MIC50 [2] was 2 µg/mL (≈ 2.16 µM), the MIC90 [2] was greater than 16 µg/mL and the MIC50 (Papiliotrema laurentii) was 0.5 µg/mL (≈ 0.541 µM). The MIC90 (Papiliotrema laurentii) was 8 µg/mL (≈ 8.66 µM), the MIC50 (Wickerhamomyces anomalus) was 0.12 µg/mL (≈ 0.13 µM) and the MIC90 (Wickerhamomyces anomalus) was 1 µg/mL (≈ 1.08 µM). It also gave an MIC50 (Lomentospora prolificans) greater than 16 µg/mL, an MIC90 (Lomentospora prolificans) greater than 16 µg/mL and an MIC50 (Trichosporon asahii) of 8 µg/mL (≈ 8.66 µM). The MIC90 (Trichosporon asahii) was greater than 16 µg/mL, the MIC50 [3] was 0.25 µg/mL (≈ 0.271 µM) and the MIC90 [3] was 1 µg/mL (≈ 1.08 µM). The MIC50 ([Candida] inconspicua) was 0.12 µg/mL (≈ 0.13 µM), the MIC90 ([Candida] inconspicua) was 1 µg/mL (≈ 1.08 µM) and the MIC50 (Neurospora sitophila) was 0.5 µg/mL (≈ 0.541 µM). For the same molecule, the MIC90 (Neurospora sitophila) was greater than 16 µg/mL, the MIC50 (Trichosporon dermatis) was 0.5 µg/mL (≈ 0.541 µM) and the MIC90 (Trichosporon dermatis) was 8 µg/mL (≈ 8.66 µM). The MIC50 (Exophiala jeanselmei) was 0.25 µg/mL (≈ 0.271 µM), the MIC90 (Exophiala jeanselmei) was 1 µg/mL (≈ 1.08 µM) and the MIC50 (Paecilomyces variotii) was 0.03 µg/mL (≈ 0.0325 µM). It also gave an MIC90 (Paecilomyces variotii) of 0.5 µg/mL (≈ 0.541 µM), an MIC50 (Saccharomyces cerevisiae) of 0.12 µg/mL (≈ 0.13 µM) and an MIC90 (Saccharomyces cerevisiae) of 0.25 µg/mL (≈ 0.271 µM). For the same molecule, the MIC50 (Alternaria alternata) was 0.5 µg/mL (≈ 0.541 µM), the MIC90 (Alternaria alternata) was greater than 16 µg/mL and the MIC50 (Aspergillus fumigatus) was 0.25 µg/mL (≈ 0.271 µM). The MIC90 (Aspergillus fumigatus) was 0.5 µg/mL (≈ 0.541 µM), the MIC50 (Magnusiomyces capitatus) was 0.5 µg/mL (≈ 0.541 µM) and the MIC90 (Magnusiomyces capitatus) was 0.5 µg/mL (≈ 0.541 µM). The MIC50 (Trichosporon) was 0.5 µg/mL (≈ 0.541 µM), the MIC90 (Trichosporon) was 8 µg/mL (≈ 8.66 µM) and the MIC50 (Rhizomucor) was 2 µg/mL (≈ 2.16 µM). For the same molecule, the MIC90 (Rhizomucor) was greater than 16 µg/mL, the MIC50 (Trichosporon ovoides) was 0.5 µg/mL (≈ 0.541 µM) and the MIC90 (Trichosporon ovoides) was 8 µg/mL (≈ 8.66 µM). The MIC50 (Debaryomyces hansenii) was 0.12 µg/mL (≈ 0.13 µM), the MIC90 (Debaryomyces hansenii) was 1 µg/mL (≈ 1.08 µM) and the MIC50 (Candida parapsilosis) was 0.12 µg/mL (≈ 0.13 µM). It also gave an MIC90 (Candida parapsilosis) of 0.25 µg/mL (≈ 0.271 µM), an MIC50 (Paecilomyces lilacinus) greater than 16 µg/mL and an MIC90 (Paecilomyces lilacinus) greater than 16 µg/mL. It also gave an MIC50 (Trichosporon jirovecii) of 0.5 µg/mL (≈ 0.541 µM), an MIC90 (Trichosporon jirovecii) of 8 µg/mL (≈ 8.66 µM) and an MIC50 (Aspergillus versicolor) of 1 µg/mL (≈ 1.08 µM). It also gave an MIC90 (Aspergillus versicolor) of 2 µg/mL (≈ 2.16 µM), an MIC50 (Yarrowia lipolytica) of 0.5 µg/mL (≈ 0.541 µM) and an MIC90 (Yarrowia lipolytica) of 0.5 µg/mL (≈ 0.541 µM). For the same molecule, the MIC50 (Pichia kudriavzevii) was 0.5 µg/mL (≈ 0.541 µM), the MIC90 (Pichia kudriavzevii) was 0.5 µg/mL (≈ 0.541 µM) and the MIC50 (Trichoderma) was 0.5 µg/mL (≈ 0.541 µM). For the same molecule, the MIC90 (Trichoderma) was greater than 16 µg/mL.
